# Rows were chosen to be rich in hits. Some 3.5% of all compounds tested hit in one or more screens of this group.
# PglD DTNB – C. jejuni PglD acetyltransferase inhibitors, primary screen, biochemical, DTNB colorimetric, single point | UDP-N-acetylbacillosamine N-acetyltransferase PglD (Campylobacter jejuni) | purified PglD enzyme, DTNB colorimetric CoA detection | inhibition, % at 12.5 µM | actives 0.098% (n = 360,000); in the data active = inhibition above about 16%, passing the limit was not always enough
# rRNA inh HTS – reduced GFP signal of wild-type E. coli, primary screen, bacterial rRNA inhibitor project, GFP/RFP fluorescence, OD600, single point; E. coli WT GFP vs humanized-ribosome RFP mutants, 24 h; hits give low values; DMSO median 0, no signal -100; GFP signal change (wild-type ribosome), % (test concentration not listed); actives 1.6% (n = 350,000); AID 720706, 2013;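 active = significant combined selectivity score with lowered wild-type GFP, culture density cut under 30%, mutant RFP and density less affected; inactive = any of these conditions unmet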
# FN deposition inh – inhibitors of fibronectin matrix deposition, primary screen, AH1F cells, Alexa488-fibronectin fluorescence, plate reader; AH1F fibroblasts, overnight; inhibition, % at 12.6 µM; actives 0.086% (n = 350,000); AID 743247, 2014;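 active = mean inhibition across replicates of 30% or more, regardless of how many single replicates reach that level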;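 also: positive control wells lacked labelled fibronectin entirely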
#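 Measured by – fluorescence 485/525 nm · System – AH1F fibroblast monolayer, labelled fibronectin deposition · Amount – 10000 cells per well · Buffer or medium – serum-reduced DMEM (2% serum) · Doses – single dose, pinned · Also added – fluorescent fibronectin at 24 nM final · Schedule – 1 h cell attachment, overnight exposure to compound and label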
# Env fusion inh – inhibitors of HIV-1 Env-driven cell-cell fusion, primary screen, HeLa-JRFL effector, CEM21 target cells, luciferase. inhibition, % at 12.3 µM. AID 651610, 2012. actives 1.1% (n = 360,000);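 active = mean replicate inhibition score of at least 50 and every replicate individually at or above 50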;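 also: 0% = plate neutral controls and 100% = maraviroc near 300 nM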
# PGC1a acetyl inh – inhibitors of PGC1a acetylation signal, primary screen, cell-based, U2OS, AlphaScreen, inhibitor mode | AlphaScreen anti-acetyl-lysine; with virally co-expressed GCN5 acetyltransferase | inhibition, % at 15.6 µM | actives 0.17% (n = 350,000) | AID 651687, 2012;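 active = every replicate shows inhibition of at least 40%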;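 also: 0% = neutral control wells and 100% = positive control wells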
# DENV2 CPE rescue – inhibitors of DENV2 cytopathic effect, primary screen, cell-based, plate reader, single concentration. CPE inhibition, % at 9.99 µM. AID 651640, 2012. DENV2-infected cells, cytopathic effect rescue. actives 1.7% (n = 350,000); in the data active = CPE inhibition above about 20%, passing the limit was not always enough; tested in BHK-21 cells;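 also: 0% = median of neutral control wells and 100% = median of positive control wells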
# An asterisk follows results filed as active; ? = inconclusive; / = no result shown; [ ] = remark or other dose.
SMILES,PglD DTNB,rRNA inh HTS,FN deposition inh,Env fusion inh,PGC1a acetyl inh,DENV2 CPE rescue
C=C1SC(Nc2c(C)cc(C)cc2C)=NC12CCCCC2,-2,-50*,3,7,1,?
COc1ccc(S(=O)(=O)N(C)C[C@@H]2Oc3ccc(N(C)C)cc3CC(=O)N([C@H](C)CO)C[C@H]2C)cc1,6,-2,7,10[16.7 µM],4,30*
C[C@H]1CN([C@@H](C)CO)C(=O)c2cc(C3=CCCCC3)cnc2O[C@@H]1CN(C)Cc1ccncc1,5,1,/,12[16.7 µM],-9,-5
CCC(=O)N1CCC2(CC1)CN(Cc1cccc(F)c1)[C@@H](CO)c1c2c2ccc(OC)cc2n1C,/,8,/,/,-9,-1
O=C(COC(=O)c1ccc2ncsc2c1)NCc1ccc(Cl)cc1,7,-2,-12,/,-6,0
O=S(=O)(NCc1ccccc1)c1ccc(S(=O)(=O)N(Cc2cccs2)CC2CCCO2)cc1 (centres undefined),-1,/,-9,61*,8,/
C[C@@H]1CCCCO[C@H](CN(C)C(=O)Nc2cccc3ccccc23)[C@H](C)CN([C@@H](C)CO)C(=O)c2cc(NC(=O)c3ccccc3)ccc2O1,-3,3,10,-56[16.7 µM],3,-15
Cc1ccc(NC(=O)C2CCC(CNc3c(N4CCC(C)CC4)c(=O)c3=O)CC2)cc1F (centres undefined),/,11,-5,59*,11,?
Fc1ccc(-c2nnc(CN3CCN(c4ncc(C(F)(F)F)cc4Cl)CC3)o2)cc1,-2,/,3,68*,8,/
C[C@H](CO)N1C[C@H](C)[C@H](CN(C)Cc2ccc3c(c2)OCO3)Oc2ccc(NC(=O)CCCCCC(=O)Nc3ccccc3N)cc2CC1=O,2,-6,/,7[16.7 µM],-3,25*
CCCCc1nc2cc(C(=O)NCc3cn(C)nc3C)ccc2o1,4,-5,3,16,10,47*
CC1CN(c2nc3ccccc3nc2C(C#N)C(=O)OC2CCCCC2)CC(C)O1 (centres undefined),4,/,/,59*,/,/
C[C@H]1CN([C@@H](C)CO)C(=O)c2cc(NC(=O)Cn3cnnn3)ccc2O[C@@H]1CN(C)Cc1ccc(Cl)c(Cl)c1,4,-4,/,2[16.7 µM],1,6
CCC(C(=O)c1ccccc1)N(C(=O)c1ccccc1Cl)N1C(=O)C2C3C=CC(C3)C2C1=O (centres undefined),0,/,/,109*,-16,/
Cc1sc2ncnc(N3CCC(C(=O)Nc4cc(Cl)ccc4Cl)CC3)c2c1C,1,-9,8,13,/,-4
CO[C@H]1CN(C)C(=O)c2cc(NC(C)=O)ccc2OC[C@H](C)NC[C@H]1C,/,1,/,11[16.7 µM],6,/
COc1ccc(N2CCN(C(c3ccco3)c3sc4nc(C)nn4c3O)CC2)cc1 (centres undefined),/,-16,12,-2,/,/
COc1cc2cc(CCCOC(=O)CCC(=O)O)oc(=O)c2cc1OC,2,-1,-4,3,7,28*
Cc1ccccc1S(=O)(=O)N1C[C@H](O)COC[C@@H]2O[C@@H](CC(=O)NCCc3ccccc3)CC[C@H]21,3,-1,-15,7[16.7 µM],5,-3
C[C@H]1CN([C@@H](C)CO)C(=O)c2cccc(NS(=O)(=O)c3ccccc3)c2O[C@@H]1CN(C)C(=O)Nc1ccc2c(c1)OCO2,-1,1,/,-4[16.7 µM],12,-6
C[C@@H]1CN([C@@H](C)CO)C(=O)c2c(c3ccccc3n2C)-c2ccccc2CO[C@H]1CN(C)S(=O)(=O)c1ccc(C#N)cc1,-2,0,-1,69*,-22,?
CC(C)Cn1c(N)c(C(=O)COC(=O)c2cccc(Cl)c2)c(=O)n(C)c1=O,/,-28*,/,6,-18,2
CCN(C[C@H]1N[C@@](Cc2ccccc2)(C(=O)OC)[C@H]2C(=O)N(Cc3ccccc3)C(=O)[C@@H]12)S(=O)(=O)c1ccc(C)cc1,4,2,0,-74,/,15
CCOC(=O)N1CCN(C(=O)COC(=O)COc2c(C)cc(C)cc2C)CC1,2,3,-1,/,-10,0
COc1cccc(S(=O)(=O)N2CCCCN3[C@@H](CO)[C@@H](c4ccc(C#CC(C)C)cc4)[C@@H]3C2)c1,-4,-44,/,/,0,6
SMILES,PglD DTNB,rRNA inh HTS,FN deposition inh,Env fusion inh,PGC1a acetyl inh,DENV2 CPE rescue
Cc1cccc(S(=O)(=O)N[C@@H]2CC[C@@H](CCNC(=O)CCN3CCCCC3)O[C@H]2CO)c1,3,0,-5,12[16.7 µM],-6,5
COCC(=O)N1CC2(C1)[C@H](c1ccccc1)[C@H](CO)N2C(=O)NC1CCCC1,/,0,-4,/,-3,-6
CC(=O)N(C)C[C@@H]1Oc2cc(C#CC3CCCC3)ccc2S(=O)(=O)N([C@H](C)CO)C[C@H]1C,2,5,-4,-1[16.7 µM],-3,4
CSc1cccc(N2CC(C(=O)Nc3cccc(S(=O)(=O)N4CCCC4)c3)CC2=O)c1 (centres undefined),0,-22,/,116*,9,?
CN(CC(=O)Nc1ccccc1Br)c1ncnc2sccc12,4,-8,0,19,6,1
COc1ccc2c3c([nH]c2c1)[C@@H](CO)N(Cc1ccccc1)CC31CN(C(=O)c2ccccn2)C1,/,-1,6,/,/,/
Cc1ccccc1NC(=S)N(Cc1ccccc1)Cc1cccs1,/,5,4,3,-43,2
C[C@@H]1CN([C@@H](C)CO)C(=O)c2cc(C#CC(C)(C)O)cnc2O[C@@H]1CN(C)Cc1cncnc1,-4,2,-7,-18[16.7 µM],11,23*
Oc1c(Cl)cc(Cl)cc1/C=N/NC(=S)NC1CC2C=CC1C2 (centres undefined),16,-31*,10,29,7,3
Oc1ccc(N=Nc2ccccc2-c2nn[nH]n2)c(O)c1,-5,-31*,-14,5,/,-1
COc1ccc2c3c(n(C)c2c1)[C@@H](CO)N(C(=O)C1CCOCC1)CC31CCN(Cc2cccc(F)c2)CC1,/,-2,/,70*[16.7 µM],/,-28
O=C(C[C@@H]1CC[C@@H]2[C@H](COC[C@H](O)CN2C(=O)c2ccccc2)O1)N1CCc2ccccc2C1,-3,1,6,/,0,-2
CCCCOc1ccc(Nc2cc(Cl)ccc2C(=O)O)cn1,-6,-33,-3,63*,/,10
Cc1cc(O)cc(=O)n1-c1cccc(F)c1,/,9,-3,3,/,1

# Screening results from PubChem BioAssay.
